Test results as given in ChEMBL document CHEMBL2311257, “Synthesis and antioxidant activity of thymol and carvacrol based Schiff bases” (Bioorg Med Chem Lett, 2013).
In brackets after ≈: the same amount, converted by molar mass. Activity calls are given as the source filed them. The calls are words filed in the database; no cut-off is given here.

What was measured:
Assay type in all cases: functional
[1] = tested on: Radical scavenging activity; experiment: Antioxidant activity assessed as DPPH radical scavenging activity in chloroform solution at 100 ug/mL
[2] = tested on: Radical scavenging activity; experiment: Antioxidant activity assessed as DPPH radical scavenging activity in chloroform solution at 25 ug/mL
[3] = tested on: Radical scavenging activity; experiment: Antioxidant activity assessed as DPPH radical scavenging activity in chloroform solution at 50 ug/mL
[4] = tested on: Radical scavenging activity; experiment: Antioxidant activity assessed as DPPH radical scavenging activity in chloroform solution at 10 ug/mL
[5] = tested on: Radical scavenging activity; experiment: Antioxidant activity assessed as DPPH radical scavenging activity in ethanol solution at 50 ug/mL
Method in brief: (§1)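 Compound dissolved in ethanol, then ethanolic DPPH added. Incubated 30 min in the dark. DPPH decrease read as absorbance at 517 nm against an ethanol blank, with ascorbic acid as reference. % activity = [(A0 − Ai)/A0] × 100, where A0 is absorbance without compound and Ai with compound. IC50 taken from activity across concentrations.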

[6] = tested on: Radical scavenging activity; experiment: Antioxidant activity assessed as DPPH radical scavenging activity in ethanol solution at 100 ug/mL; method in brief: as §1
[7] = tested on: Radical scavenging activity; experiment: Antioxidant activity assessed as DPPH radical scavenging activity in chloroform solution at 5 ug/mL
[8] = tested on: Radical scavenging activity; experiment: Antioxidant activity assessed as DPPH radical scavenging activity in ethanol solution at 25 ug/mL; method in brief: as §1
[9] = tested on: Radical scavenging activity; experiment: Antioxidant activity assessed as DPPH radical scavenging activity in ethanol solution at 5 ug/mL; method in brief: as §1
[10] = tested on: Radical scavenging activity; experiment: Antioxidant activity assessed as DPPH radical scavenging activity in ethanol solution at 10 ug/mL; method in brief: as §1
[11] = Antioxidant activity assessed as ABTS radical scavenging activity at 5 ug/mL
Method in brief: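 ABTS radical cation solution diluted in ethanol to an absorbance of 0.7–0.9 at 734 nm, 30 °C. Equal volume added to ethanolic compound solution (5 µg/mL). Absorbance read after 1 min and converted to percent inhibition.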

[12] = tested on: Radical scavenging activity; experiment: Antioxidant activity assessed as DPPH radical scavenging activity in chloroform solution
[13] = tested on: Radical scavenging activity; experiment: Antioxidant activity assessed as DPPH radical scavenging activity in ethanol solution; method in brief: as §1

Structure (SMILES) | Activity [1] | Activity [2] | Activity [3] | Activity [4] | Activity [5] | Activity [6] | Activity [7] | Activity [8] | Activity [9] | Activity [10] | Activity [11] | IC50 [12] | IC50 [13]
COc1cc(/C=N/c2cc(C)c(O)cc2C(C)C)cc(OC)c1 | 88.4% | 61.7% | 79.1% | 39.3% | 74.2% | 85.8% | 20.4% | 65.7% | 27.5% | 40.7% | Active | 25.79 µg/mL (≈ 82.3 µM) | 22.02 µg/mL (≈ 70.3 µM)
COc1ccc(/C=N/c2cc(C(C)(C)C)c(O)cc2C)cc1 | 89.8% | 82.6% | 87.3% | 36.3% | 83.4% | 90.6% | 19.7% | 65% | 29.2% | 50% | Active | 17.55 µg/mL (≈ 59 µM) | 13.92 µg/mL (≈ 46.8 µM)
COc1cc(/C=N/c2cc(C(C)(C)C)c(O)cc2C)cc(OC)c1OC | 91.8% | 75.8% | 81.7% | 45.2% | 81% | 84.4% | 17.3% | 65.4% | 25.9% | 44.9% | Active | 18.6 µg/mL (≈ 52 µM) | 18.79 µg/mL (≈ 52.6 µM)
Cc1cc(O)c(C(C)(C)C)cc1/N=C/c1ccccc1O | 90.9% | 70% | 85.7% | 48.6% | 86.4% | 90.7% | 24.9% | 69.6% | 29% | 51% | Active | 14.36 µg/mL (≈ 50.7 µM) | 10.54 µg/mL (≈ 37.2 µM)
Cc1cc(O)c(C(C)(C)C)cc1/N=C/c1cc(Br)c(O)c(Br)c1 | 95.3% | 78.5% | 85.7% | 50.3% | 95.8% | 95.8% | 24.2% | 82.8% | 23.9% | 49% | Active | 10.69 µg/mL (≈ 24.2 µM) | 7.55 µg/mL (≈ 17.1 µM)
Cc1cc(/N=C/c2ccc(O)cc2)c(C(C)C)cc1O | 88.1% | 66.2% | 75.9% | 42.8% | 82.9% | 92.2% | 36.1% | 70.4% | 33.7% | 48.6% | Active | 15.13 µg/mL (≈ 56.2 µM) | 9.76 µg/mL (≈ 36.2 µM)
COc1cc(/C=N/c2cc(C(C)(C)C)c(O)cc2C)cc(OC)c1 | 89.5% | 67.9% | 86.6% | 36.8% | 76.9% | 80.4% | 27% | 66.1% | 26.3% | 43.8% | Active | 19.62 µg/mL (≈ 59.9 µM) | 20.2 µg/mL (≈ 61.7 µM)
Cc1cc(/N=C/c2cc(Br)cc(Br)c2O)c(C(C)C)cc1O | 88.5% | 65.8% | 77.4% | 44.4% | 79.3% | 90.8% | 28.1% | 72% | 31.5% | 47.3% | Active | 18.73 µg/mL (≈ 43.9 µM) | 11.97 µg/mL (≈ 28 µM)
